# MrgX1 ag – agonists of human MrgX1 receptor; Q96LB2; MrgX1-HEK293 cells, Fluo-4 calcium fluorescence, agonist mode; active compounds read high; B-score at 10 µM; actives 0.44% (n = 310,000);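 active = calcium response B-score plate-corrected fluorescence ratio at least 3 library SD, with starting fluorescence B-score inside 5 SD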
# Target sequence (Q96LB2 whole entry, looked up): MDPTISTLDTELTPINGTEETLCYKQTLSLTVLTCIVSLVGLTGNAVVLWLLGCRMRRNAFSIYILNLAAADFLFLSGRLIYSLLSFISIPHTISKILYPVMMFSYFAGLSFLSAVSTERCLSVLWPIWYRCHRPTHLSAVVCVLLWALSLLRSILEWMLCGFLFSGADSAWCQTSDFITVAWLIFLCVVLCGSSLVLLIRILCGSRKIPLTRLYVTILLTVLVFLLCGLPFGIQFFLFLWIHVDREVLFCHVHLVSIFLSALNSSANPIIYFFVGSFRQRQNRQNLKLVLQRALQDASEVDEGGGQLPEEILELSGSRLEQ
#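 times = overnight plating, then 30 min 37 °C plus 30 min room-temperature dye loading | assay system = stable human MrgX1 HEK293 cell line | input = fifteen thousand cells per well | signal = kinetic calcium dye fluorescence, Fluo-4 NW | dosing = compound delivered in addition one of three | read-out = B-scored fluorescence response ratio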
# RGS4 pot – RGS4 potentiation or activation; HEK293 M3R/inducible RGS4, carbachol calcium flux Fluo4; active compounds read low; actives 0.92% (n = 310,000); B-score at 10 µM;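 active = B-score of the integrated calcium signal more than 4 SD below the library mean, with starting fluorescence not abnormally high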;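 also: negative B-score means reduced calcium response which marks RGS4 activation or potentiation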
#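 test system = HEK293 cells with stable M3R and inducible RGS4 | schedule = recording 10 s baseline at 1 Hz, 100 s post-agonist | technique = Fluo4-AM (2 µM) calcium-flux fluorescence, kinetic read | measure = Agonist-evoked peak-minus-minimum fluorescence over baseline, integrated ratio, B score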
# MrgX1 antag – antagonists of human MrgX1 receptor | B-score at 10 µM | Q96LB2 | MRGX1-HEK293 calcium flux, Fluo-4, BAM8-22 antagonism; active compounds read low | actives 1.3% (n = 310,000);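 active = calcium-response B-score plate-corrected more than 3 library SD below zero, starting fluorescence within 5 deviations, no agonist response on first addition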;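 also: peak minus trough fluorescence over baseline after final BAM8-22 challenge near maximal dose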
# RGS4 block – inhibitors of human RGS4; actives 0.45% (n = 310,000); HEK293 M3R/RGS4 inducible, Fluo-4 calcium flux; active compounds read high; triggered by carbachol at its EC20; P49798; B-score at 10 µM; AID 463165;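 active = B-score, a plate-corrected calcium signal, over three deviations above library mean, with baseline fluorescence within five deviations of library mean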;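 also: RGS4 expression induced by doxycycline in cells with stable M3 receptor; B-score is computed from the integrated fluorescence ratio over baseline after carbachol; higher B-score means a larger calcium signal and so more RGS4 inhibition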
# Target sequence (P49798 whole entry, looked up): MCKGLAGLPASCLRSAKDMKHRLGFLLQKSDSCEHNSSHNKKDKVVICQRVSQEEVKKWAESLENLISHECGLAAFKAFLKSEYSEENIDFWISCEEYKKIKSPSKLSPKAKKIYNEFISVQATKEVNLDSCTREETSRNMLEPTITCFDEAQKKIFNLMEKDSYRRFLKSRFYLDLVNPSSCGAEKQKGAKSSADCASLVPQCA
# MrgX1 allo act – human MrgX1 positive allosteric modulation, primary screen; actives 0.63% (n = 310,000); B-score at 10 µM; MrgX1-HEK293, Fluo-4 calcium flux, FDSS; active compounds read high; Q96LB2;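 active = plate-corrected calcium response at least 3 library SD above typical, normal starting fluorescence, not activating the receptor alone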;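 also: compound read alongside a low EC10 to EC30 dose of BAM8-22 agonist; peak minus trough fluorescence over baseline measured at the second addition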
# RGS4 act valid – confirmation of RGS4 activators | shares compounds with RGS4 pot | HEK293 M3R/RGS4 inducible, carbachol calcium flux Fluo4 | inhibition, % at 10 µM | actives 89% (n = 1,100) | AID 602282;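 active = inhibition above 3 SD of the buffer control wells, cut at about 41% in these data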;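 also: signal is the integrated peak-minus-minimum Fluo4 fluorescence over baseline ratio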
# M3R Ca counter – counter-screen for RGS4 activators: effect in non-induced cells. shares compounds with RGS4 pot. inhibition, % at 10 µM. actives 82% (n = 1,100). HEK293 M3R non-induced RGS4, Fluo4 calcium flux; after carbachol challenge at its EC90. AID 602283;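 active = inhibition exceeding 3 SD of buffer-only control wells, cut at about 26% in these data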;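 also: percent drop in integrated peak-minus-baseline over baseline Fluo4 ratio after carbachol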
# Numbers stand for hits; 0 = inactive; - = not tested or not shown. Hits are enriched below; roughly 3.5% of the tested compounds scored in any of these assays.
SMILES,MrgX1 ag,RGS4 pot,MrgX1 antag,RGS4 block,MrgX1 allo act,RGS4 act valid,M3R Ca counter
CC(C)CCN1C(=O)c2cccc3c(N)ccc(c23)C1=O,0,-7.75,0,0,0,99.0,95.3
CCC(C(=O)OCC(=O)Nc1cc(Cl)cc(Cl)c1)c1ccccc1 (stereo unspecified),0,-8.4,0,0,0,74,26
CCCCCOc1ccc(C(C)(O)C(CN2CCOCC2)c2ccccc2)cc1 (stereo unspecified),0,0,0,0,0,-,-
CC(Oc1cccc2cccnc12)C(=O)N/N=C/c1ccc2c(c1)OCO2 (stereo unspecified),0,-13,0,0,0,0,0
O=c1[nH]c(C2CCN(S(=O)(=O)c3ccc4c(c3)OCCO4)CC2)nc2c1nnn2Cc1ccc(F)cc1,0,0,0,0,0,-,-
COc1ccc(C(=O)OCC(=O)N(C)C2CCS(=O)(=O)C2)cc1S(=O)(=O)N(C)Cc1ccccc1 (stereo unspecified),0,0,0,0,0,-,-
O=C(COC(=O)c1cc(S(=O)(=O)N2CCOCC2)ccc1O)NCCc1ccccc1,0,-9.5,0,0,0,0,0
C#CCNC(=O)C1=C[C@@H](c2ccc(C(F)(F)F)cc2)C[C@@H](OCCCCO)O1,0,0,0,0,0,-,-
Cn1nc(OCC(=O)O)cc1C(F)(F)F,0,0,0,0,0,-,-
CCSc1cc(N2CCCC2)nc(-c2ccccc2)n1,0,0,0,0,0,-,-
COc1ccc(S(=O)(=O)N2CCC(N3CCN(Cc4ccccc4)CC3)CC2)cc1,0,-8,0,0,0,86,50
COc1ccccc1CNC(=O)[C@H](C)NC(=O)C1CCN(C(=O)[C@H](CCSC)NC(=O)OC(C)(C)C)CC1,0,0,0,0,0,-,-
COC(=O)c1ccccc1NC(=O)c1ccc(COc2cc(C)cc(C)c2)o1,0,-8.11,0,0,0,46.0,0
COc1ccc(-c2csc(NC(=O)Cc3cc(OC)c(OC)c(OC)c3)n2)cc1OC,0,0,0,0,0,-,-
COc1ccc(NC(=O)C/C(C)=N/NC(=O)c2ccccn2)c(OC)c1,0,0,0,0,0,-,-
N=C1c2ccccc2CN1c1ccc(S(=O)(=O)N2CCCCC2)cc1,0,-8.81,0,0,0,75.0,35.8
COc1cc(C)ccc1S(=O)(=O)N1CCN(C23CC4CC(CC(C4)C2)C3)CC1,0,-8.9,0,0,0,92,80
COC(=S)Nc1cccc(C(F)(F)F)c1,0,0,0,0,0,-,-
Cn1c(=O)c([N+](=O)[O-])c(NCC(O)c2ccccc2)c2ccccc21 (stereo unspecified),0,0,-5.7,0,0,-,-
O=[N+]([O-])c1cccc(N/N=C/c2cc([N+](=O)[O-])ccc2O)c1,0,0,0,0,0,-,-
CCC1Oc2ccccc2N(CC(=O)NC2CCCCC2C)C1=O (stereo unspecified),0,0,0,0,0,-,-
CCNC(=S)N(CCc1c(C)[nH]c2ccccc12)Cc1cccnc1,0,0,0,0,0,-,-
O=C1NC2CCc3nc4ccccc4c(=O)n3C2=Nc2ccccc21 (stereo unspecified),0,-9.8,0,0,0,0,0
O=c1c(-c2nc3ccccc3o2)c2oc3ccccc3n2c2ccccc12,-,-9.6,-,0,-,-,-
CC(C)C(=O)c1ccc(O)c(O)c1,0,0,0,0,0,-,-
SMILES,MrgX1 ag,RGS4 pot,MrgX1 antag,RGS4 block,MrgX1 allo act,RGS4 act valid,M3R Ca counter
CCC1CCCCN1C(=O)COc1c(Br)cc(Br)c2cccnc12 (stereo unspecified),0,0,0,0,0,-,-
c1ccc(C(c2ccccc2)c2noc(CN3CCN(CC4CC4)CC3)n2)cc1,0,-8,0,0,0,93,78
CCOC(=O)c1c(NC(=O)CSc2nnnn2-c2ccc3c(c2)OCCO3)sc(C)c1C,0,-9.5,0,0,0,83.5,31.8
CCC(C)c1ccccc1NC(=O)CN1CCN(C/C=C/c2ccccc2)CC1 (stereo unspecified),0,-10.3,0,0,0,76.0,83.8
CCN(CC(=O)Nc1ccccc1OC)C(=O)c1cc(-c2ccccc2)nn1-c1ccccc1,0,-7.8,0,0,0,92,67
COc1ccc(C2c3ccc4ccccc4c3Oc3ncn(CCCN(C)C)c(=N)c32)cc1 (stereo unspecified),0,-8.62,0,0,0,40.5,83.8
CC(CN1CCCCC1)OC(=O)c1ccc2c(c1)OCO2 (stereo unspecified),0,0,0,0,0,-,-
COc1ccc(CCNC(=O)C2CCC(C(C)(C)C)CC2)cc1OC (stereo unspecified),0,0,0,0,0,-,-
